What was measured:
[1] = Stability in pH 7.4 PBS buffer at 1 mM after 6 hrs by HPLC analysis; format: physicochemical; conditions: read-out: Stability
Method in brief: (§1)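 Compound in DMSO added to 1x PBS adjusted with HCl/NaOH to pH 6.5, 7.4 or 8.0, giving about 1 mM final. Sulfonyl fluoride hydrolysis followed by analytical HPLC over 12 h. Peak measured right after buffer addition set as 0 h reference. Reported as residual % of intact R-SO2F.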

[2] = biological target: T1, Proteasome subunit beta type-10 (Homo sapiens, UniProt P40306); assay: Inhibition of human 20S immunoproteasome beta-2 using Bz-VGR-AMC as substrate after 60 mins by fluorescence assay
T1 sequence (P40306 whole entry): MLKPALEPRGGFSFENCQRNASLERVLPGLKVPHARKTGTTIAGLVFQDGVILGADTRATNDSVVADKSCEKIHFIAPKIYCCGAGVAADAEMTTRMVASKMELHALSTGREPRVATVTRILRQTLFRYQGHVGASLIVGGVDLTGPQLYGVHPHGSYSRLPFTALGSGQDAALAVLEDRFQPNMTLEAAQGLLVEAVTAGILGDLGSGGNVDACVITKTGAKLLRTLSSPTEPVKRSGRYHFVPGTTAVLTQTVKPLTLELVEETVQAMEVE
Method in brief: (§2)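 Purified 20S proteasome (final 2.5 nM) in kit assay buffer. Inhibitors preincubated 60 min at ambient temperature with shaking, final concentrations 0.1 nM–400 µM. Fluorogenic substrate at final 100 µM. Fluorescence (ex 360 nm, em 460 nm) read kinetically for 2 h at 25 °C. Duplicates, three repetitions. IC50 obtained from a Hill-equation fit of % residual activity against log concentration.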

[3] = biological target: T2, Proteasome subunit beta type-8 (Homo sapiens, UniProt P28062); assay: Inhibition of human 20S immunoproteasome beta-5 using Suc-LLVY-AMC as substrate after 60 mins by fluorescence assay; method in brief: as §2
T2 sequence (P28062 whole entry): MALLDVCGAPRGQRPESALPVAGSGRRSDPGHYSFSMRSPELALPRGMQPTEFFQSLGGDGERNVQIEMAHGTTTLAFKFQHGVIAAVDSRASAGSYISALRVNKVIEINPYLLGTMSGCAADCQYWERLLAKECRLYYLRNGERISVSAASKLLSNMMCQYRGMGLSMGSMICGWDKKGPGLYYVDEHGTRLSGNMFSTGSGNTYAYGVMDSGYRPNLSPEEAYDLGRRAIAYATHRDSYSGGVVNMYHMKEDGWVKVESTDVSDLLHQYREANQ

Homo sapiens [4] = organism: Homo sapiens; assay: Selectivity ratio of IC50 for human 20S constitutive proteasome beta-5 to IC50 for human 20S constitutive proteasome beta-2
[5] = Stability in pH 7.4 PBS buffer at 1 mM after 1 hr by HPLC analysis; format: physicochemical; conditions: read-out: Stability; method in brief: as §1
[6] = Stability in pH 8 PBS buffer at 1 mM after 2 hrs by HPLC analysis; format: physicochemical; conditions: read-out: Stability; method in brief: as §1
[7] = Stability in pH 6.5 PBS buffer at 1 mM after 12 hrs by HPLC analysis; format: physicochemical; conditions: read-out: Stability; method in brief: as §1
[8] = biological target: T3, Proteasome Macropain subunit MB1 (Homo sapiens, UniProt P28074); assay: Inhibition of human 20S constitutive proteasome beta-5 using Suc-LLVY-AMC as substrate after 60 mins by fluorescence assay
T3 sequence (P28074 whole entry): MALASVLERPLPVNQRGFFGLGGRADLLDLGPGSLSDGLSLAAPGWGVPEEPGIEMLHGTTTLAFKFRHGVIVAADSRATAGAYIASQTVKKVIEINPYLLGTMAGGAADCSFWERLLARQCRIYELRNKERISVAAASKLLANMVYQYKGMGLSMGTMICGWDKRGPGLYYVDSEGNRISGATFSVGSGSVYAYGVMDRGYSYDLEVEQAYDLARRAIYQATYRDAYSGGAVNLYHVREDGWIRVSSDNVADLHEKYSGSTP
Method in brief: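 Inhibitors preincubated 60 min at ambient temperature with shaking, final concentrations 0.1 nM–400 µM. Fluorogenic substrate at final 100 µM. Duplicates, three repetitions. IC50 obtained from a Hill-equation fit of % residual activity against log concentration.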

Homo sapiens [9] = organism: Homo sapiens; assay: Selectivity ratio of IC50 for human 20S immunoproteasome beta-5 to IC50 for human 20S immunoproteasome beta-2

CC(C)C[C@H](NC(=O)OCc1ccccc1)C(=O)N[C@@H](CC(C)C)C(=O)N[C@@H](CC(C)C)C(=O)N[C@@H](CCCNC(=N)N)CS(=O)(=O)F
remaining at 6 h, 1000 µM [1]: ≥ 50%
IC50 [2]: 1.11 µM
IC50 [3]: 14 µM
Ratio IC50 (Homo sapiens [4]): 50
remaining at 1 h, 1000 µM [5]: 90%
remaining at 2 h, 1000 µM [6]: 50%
remaining at 12 h, 1000 µM [7]: 75%
IC50 [8]: 10 µM
Ratio IC50 (Homo sapiens [9]): 13

CC(C)C[C@H](NC(=O)[C@H](CC(C)C)NC(=O)[C@H](Cc1ccccc1)NC(=O)OC(C)(C)C)C(=O)N[C@@H](CCCNC(=N)N)CS(=O)(=O)F
remaining at 6 h, 1000 µM [1]: ≥ 50%
Ratio IC50 (Homo sapiens [4]): 40
remaining at 1 h, 1000 µM [5]: 90%
remaining at 2 h, 1000 µM [6]: 50%
remaining at 12 h, 1000 µM [7]: 75%
IC50 [8]: 27.8 µM

CC(C)C[C@H](NC(=O)[C@H](CC(C)C)NC(=O)[C@@H](N)Cc1ccccc1)C(=O)N[C@@H](CCCCN)CS(=O)(=O)F
remaining at 6 h, 1000 µM [1]: ≥ 50%
IC50 [2]: 0.3 µM
IC50 [3]: > 100 µM
Ratio IC50 (Homo sapiens [4]): > 1000
remaining at 1 h, 1000 µM [5]: 90%
remaining at 2 h, 1000 µM [6]: 50%
remaining at 12 h, 1000 µM [7]: 75%
IC50 [8]: > 100 µM
Ratio IC50 (Homo sapiens [9]): > 1000

CC(C)C[C@H](NC(=O)[C@H](Cc1ccccc1)N=[N+]=[N-])C(=O)N[C@@H](CC(C)C)C(=O)N[C@H](/C=C/S(C)(=O)=O)Cc1ccc(CN)cc1
IC50 [2]: 0.0275 µM
IC50 [3]: 1.8 µM

CC(C)C[C@H](NC(=O)[C@H](Cc1ccccc1)N=[N+]=[N-])C(=O)N[C@@H](CC(C)C)C(=O)N[C@@H](Cc1ccc(CN)cc1)CS(=O)(=O)F
remaining at 6 h, 1000 µM [1]: ≥ 50%
IC50 [2]: 0.13 µM
IC50 [3]: 3.1 µM
Ratio IC50 (Homo sapiens [4]): 66
remaining at 1 h, 1000 µM [5]: 90%
remaining at 2 h, 1000 µM [6]: 50%
remaining at 12 h, 1000 µM [7]: 75%
IC50 [8]: 8.9 µM
Ratio IC50 (Homo sapiens [9]): 24

CC(C)C[C@H](NC(=O)[C@H](CC(C)C)NC(=O)[C@@H](N)Cc1ccccc1)C(=O)N[C@@H](Cc1ccc(N)cc1)CS(=O)(=O)F
remaining at 6 h, 1000 µM [1]: ≥ 50%
IC50 [2]: 0.2 µM
IC50 [3]: 0.45 µM
Ratio IC50 (Homo sapiens [4]): 4.3
remaining at 1 h, 1000 µM [5]: 90%
remaining at 2 h, 1000 µM [6]: 50%
remaining at 12 h, 1000 µM [7]: 75%
IC50 [8]: 0.95 µM
Ratio IC50 (Homo sapiens [9]): 2.3

CC(=O)N[C@@H](Cc1ccccc1)C(=O)N[C@@H](CC(C)C)C(=O)N[C@@H](CC(C)C)C(=O)N[C@@H](CCCNC(=N)N)CS(=O)(=O)F
remaining at 6 h, 1000 µM [1]: ≥ 50%
Ratio IC50 (Homo sapiens [4]): 70
remaining at 1 h, 1000 µM [5]: 90%
remaining at 2 h, 1000 µM [6]: 50%
remaining at 12 h, 1000 µM [7]: 75%
IC50 [8]: 69 µM

CC(C)C[C@H](NC(=O)[C@H](Cc1ccccc1)N=[N+]=[N-])C(=O)N[C@@H](CC(C)C)C(=O)N[C@@H](Cc1ccc(N)cc1)CS(=O)(=O)F
remaining at 6 h, 1000 µM [1]: ≥ 50%
remaining at 1 h, 1000 µM [5]: 90%
remaining at 2 h, 1000 µM [6]: 50%
remaining at 12 h, 1000 µM [7]: 75%

CC(C)C[C@H](NC(=O)[C@H](CC(C)C)NC(=O)[C@@H](N)Cc1ccccc1)C(=O)N[C@@H](Cc1ccc(CN)cc1)CS(=O)(=O)F
remaining at 6 h, 1000 µM [1]: ≥ 50%
IC50 [2]: 0.36 µM
IC50 [3]: 137 µM
Ratio IC50 (Homo sapiens [4]): 900
remaining at 1 h, 1000 µM [5]: 90%
remaining at 2 h, 1000 µM [6]: 50%
remaining at 12 h, 1000 µM [7]: 75%
IC50 [8]: 125 µM
Ratio IC50 (Homo sapiens [9]): 380

CC(=O)N[C@@H](Cc1ccccc1)C(=O)N[C@@H](CC(C)C)C(=O)N[C@@H](CC(C)C)C(=O)N[C@@H](Cc1ccc(CN)cc1)CS(=O)(=O)F
remaining at 6 h, 1000 µM [1]: ≥ 50%
IC50 [2]: 0.395 µM
IC50 [3]: 17.2 µM
Ratio IC50 (Homo sapiens [4]): 150
remaining at 1 h, 1000 µM [5]: 90%
remaining at 2 h, 1000 µM [6]: 50%
remaining at 12 h, 1000 µM [7]: 75%
IC50 [8]: 18 µM
Ratio IC50 (Homo sapiens [9]): 44

CC(C)C[C@H](NC(=O)[C@H](Cc1ccccc1)N=[N+]=[N-])C(=O)N[C@@H](CC(C)C)C(=O)N[C@@H](CCCNC(=N)N)CS(=O)(=O)F
remaining at 6 h, 1000 µM [1]: ≥ 50%
Ratio IC50 (Homo sapiens [4]): 110
remaining at 1 h, 1000 µM [5]: 90%
remaining at 2 h, 1000 µM [6]: 50%
remaining at 12 h, 1000 µM [7]: 75%
IC50 [8]: 39 µM

CC(C)C[C@H](NC(=O)[C@H](CC(C)C)NC(=O)[C@@H](N)Cc1ccccc1)C(=O)N[C@@H](CCCNC(=N)N)CS(=O)(=O)F
remaining at 6 h, 1000 µM [1]: ≥ 50%
IC50 [2]: 0.21 µM
IC50 [3]: > 100 µM
Ratio IC50 (Homo sapiens [4]): 560
remaining at 1 h, 1000 µM [5]: 90%
remaining at 2 h, 1000 µM [6]: 50%
remaining at 12 h, 1000 µM [7]: 75%
IC50 [8]: 140 µM
Ratio IC50 (Homo sapiens [9]): > 1000

CC(=O)N[C@@H](Cc1ccccc1)C(=O)N[C@@H](CC(C)C)C(=O)N[C@@H](CC(C)C)C(=O)N[C@@H](CCCCN)CS(=O)(=O)F
remaining at 6 h, 1000 µM [1]: ≥ 50%
Ratio IC50 (Homo sapiens [4]): 300
remaining at 1 h, 1000 µM [5]: 90%
remaining at 2 h, 1000 µM [6]: 50%
remaining at 12 h, 1000 µM [7]: 75%
IC50 [8]: > 100 µM

CC(C)C[C@H](NC(=O)[C@H](CC(C)C)NC(=O)[C@H](Cc1ccccc1)NC(=O)OCc1ccccc1)C(=O)N[C@@H](CCCNC(=N)N)CS(=O)(=O)F
remaining at 6 h, 1000 µM [1]: ≥ 50%
IC50 [2]: 0.4 µM
IC50 [3]: 6.7 µM
Ratio IC50 (Homo sapiens [4]): 45
remaining at 1 h, 1000 µM [5]: 90%
remaining at 2 h, 1000 µM [6]: 50%
remaining at 12 h, 1000 µM [7]: 75%
IC50 [8]: 6.7 µM
Ratio IC50 (Homo sapiens [9]): 17

CC(C)C[C@H](NC(=O)[C@H](Cc1ccccc1)N=[N+]=[N-])C(=O)N[C@@H](CC(C)C)C(=O)N[C@@H](CCCCN)CS(=O)(=O)F
remaining at 6 h, 1000 µM [1]: ≥ 50%
Ratio IC50 (Homo sapiens [4]): 96
remaining at 1 h, 1000 µM [5]: 90%
remaining at 2 h, 1000 µM [6]: 50%
remaining at 12 h, 1000 µM [7]: 75%
IC50 [8]: 67 µM

CC(=O)N[C@@H](Cc1ccccc1)C(=O)N[C@@H](CC(C)C)C(=O)N[C@@H](CC(C)C)C(=O)N[C@@H](Cc1ccc(N)cc1)CS(=O)(=O)F
remaining at 6 h, 1000 µM [1]: ≥ 50%
Ratio IC50 (Homo sapiens [4]): 0.1
remaining at 1 h, 1000 µM [5]: 90%
remaining at 2 h, 1000 µM [6]: 50%
remaining at 12 h, 1000 µM [7]: 75%
IC50 [8]: 0.21 µM
